Screens from PubChem BioAssay.
Compounds with a hit are over-represented: about 1.5% of the library has one in this group of screens.
PKA-R2B activ: activators of PKA-R2B holoenzyme, primary screen, biochemical, fluorescence polarization, Cy5-IP20, human | actives 0.079% (n = 340,000) | cAMP-dependent protein kinase catalytic subunit beta (Homo sapiens) + cAMP-dependent … | AID 504700, 2011 | activation, % at 11.4 µM | PKA-R2B holoenzyme dissociation; R2B truncated from residue 108, S112A mutant; 0% DMSO only, 100% 113 µM cGMP;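 active means activation above a cutoff set at the mean over all compounds plus 3 SD, cut at about 18% in these data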;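 further: higher means more holoenzyme dissociation and a rise in polarization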
SIRT5 block: SIRT5 desuccinylase inhibitors, primary screen, biochemical, fluorescence imaging, single point, set 5; NAD-dependent protein deacylase sirtuin-5, mitochondrial (Homo sapiens), Q9NXA8; Purified SirT5, succinyl-peptide AMC, trypsin-coupled fluorescence; inhibition, % at 15 µM; actives 1.1% (n = 330,000); AID 652115, 2013; in the data active means inhibition above about 15%
Target sequence (Q9NXA8 whole entry, looked up): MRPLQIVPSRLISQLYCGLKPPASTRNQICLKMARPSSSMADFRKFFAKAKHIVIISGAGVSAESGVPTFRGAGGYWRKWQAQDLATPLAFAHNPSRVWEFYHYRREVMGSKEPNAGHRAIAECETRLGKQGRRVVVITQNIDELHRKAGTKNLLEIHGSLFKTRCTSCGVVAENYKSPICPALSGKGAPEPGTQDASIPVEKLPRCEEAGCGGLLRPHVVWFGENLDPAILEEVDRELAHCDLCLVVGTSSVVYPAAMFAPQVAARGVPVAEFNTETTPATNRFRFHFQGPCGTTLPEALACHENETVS
CRFBP-R2 block: antagonists of CRF-BP/CRF-R2 complex, primary screen, cell-based, HEK293, calcium dye fluorescence, uHTS; CRF-induced calcium fluorescence; inhibition, % at 11.8 µM; actives 0.59% (n = 350,000); AID 588475, 2011;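 active means inhibition of the ligand-induced calcium signal above about 50% at the single tested concentration, limit read from the data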
PKA-R1A activ: activators of PKA-R1A holoenzyme, primary screen, biochemical, fluorescence polarization, Cy5-IP20, bovine R1A, mouse PKAc; cAMP-dependent protein kinase type I-alpha regulatory subunit (Bos taurus) + …; PKA-R1A dissociation; scaled: DMSO 0%, 113 µM cGMP 100%; activation, % at 11.4 µM; actives 0.083% (n = 340,000);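 active means percent activation above the mean of all tested compounds plus 3 SD, cut at about 19% in these data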;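 further: higher means more PKAc released from R1A so a rise in polarization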
S100A4 inh HTS: inhibitors of S100A4-myosin IIA peptide binding, primary screen, biochemical, fluorescence polarization, TAMRA-MyoIIA peptide; Protein S100-A4 (Homo sapiens), P26447; inhibition, % at 10.7 µM; actives 0.14% (n = 360,000); AID 652163, 2013;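 active means mean inhibition of at least 70% across replicates, with every replicate also reaching that level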
Target sequence (P26447 whole entry, looked up): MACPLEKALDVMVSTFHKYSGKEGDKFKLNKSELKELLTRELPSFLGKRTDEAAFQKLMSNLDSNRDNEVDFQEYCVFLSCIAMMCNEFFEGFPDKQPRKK
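Material: S100A4 monomer protein | Medium: HEPES pH 7.2 with CaCl2, KCl, NaCl, DTT, Triton | Reagent: Labelled myosin peptide probe, 5 nM | Doses: One dose per compound | Times: 5 min incubation before reading | Benchmarks: Neutral control DMSO, positive control TFP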
R1A FP artifact: FP signal interference without PKA proteins, confirmation, artefact control for PKA-R1A activator project, biochemical, fluorescence polarization, triplicate | actives 7% (n = 280) | Cy5-IP20 peptide alone, fluorescence polarization artifact counterscreen | activation, % at 11.4 µM | shares compounds with PKA-R1A activ;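 active means mean activation over triplicate runs exceeds the adjusted cutoff derived for the parent primary screen, cut at about 19% in these data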;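 further: no PKA protein present so any polarization rise reflects compound interference; 0% = tracer peptide mix alone and 100% = mix with added PKA catalytic subunit; higher means stronger polarization artifact and likely false positive in parent screen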
PKA-R1A confirm: activators of PKA-R1A holoenzyme, confirmation, biochemical, fluorescence polarization, Cy5-IP20, triplicate; actives 9% (n = 280); AID 504800, 2011; PKA-R1A holoenzyme dissociation; activation, % at 11.4 µM; shares compounds with PKA-R1A activ;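 active means mean activation over replicate wells exceeds the adjusted hit threshold taken from the earlier primary screen, cut at about 20% in these data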;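 further: 0% = holoenzyme mix with DMSO only and 100% = cGMP-activated control wells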
The depositor's hits bear a star; nt = not tested or not shown.

SMILES	PKA-R2B activ	SIRT5 block	CRFBP-R2 block	PKA-R1A activ	S100A4 inh HTS	R1A FP artifact	PKA-R1A confirm
COc1cccc2cc(-c3nnc(SCC(=O)Nc4cc(C(F)(F)F)ccc4Cl)n3N)oc12	8	nt	-3	20*	nt	-2	0
CCCCCCCn1c(C)nnc1-c1cnn(C)c1N	-2	11	11	20*	-2	0	-1
CO[C@@H]1CN(C)C(=O)c2cc(NS(C)(=O)=O)ccc2OC[C@H](C)N(C(=O)C2CC2)C[C@H]1C	nt	4	nt	nt	1	nt	nt
O=C1CCCC(O)=C1N=Nc1ccc2c(c1)OCO2	-11	10	-2	-10	-5	nt	nt
CCCS(=O)(=O)NC(=O)C1(C)CCN(C(=O)c2c(F)cccc2F)C1 (stereo not drawn)	nt	nt	nt	nt	-4	nt	nt
CO[C@@H]1CN(C)C(=O)c2cc(NC(=O)Cc3ccccc3)ccc2OC[C@@H](C)N(CC2CC2)C[C@H]1C	nt	5	nt	nt	12	nt	nt
C[C@@H]1CCCCO[C@@H](CN(C)C(=O)Nc2cccc3ccccc23)[C@H](C)CN([C@H](C)CO)C(=O)c2cc(NC(=O)C3CCCCC3)ccc2O1	nt	10	nt	nt	-3	nt	nt
CN1[C@@H]2c3ccc(C4=CCCCC4)c(=O)n3C[C@@H]2[C@@H](CO)[C@@H]1C(=O)NCc1ccccc1	nt	-14	nt	nt	3	nt	nt
CCc1cc(C(=O)OC)c(NC(=O)CC2NCCNC2=O)s1 (stereo not drawn)	7	nt	18	25*	nt	5	3
COc1ccc(S(=O)(=O)N(C)C[C@H]2Oc3cc(C#CC4CCCCC4)ccc3S(=O)(=O)N([C@H](C)CO)C[C@H]2C)cc1	nt	10	nt	nt	4	nt	nt
CC(C)/C=C(/C(=O)c1ccc(Cl)cc1Cl)n1cncn1	4	1	3	5	-6	nt	nt
O=C(/C=C/c1ccccc1)Nc1cccc(C(=O)NC2CC2)c1	1	1	12	19*	-1	3	5
Nc1cccc(Oc2c(F)c(F)c(Oc3cccc(N)c3)c(F)c2F)c1	nt	-1	28	nt	-5	nt	nt
C[C@H](CO)N1C[C@H](C)[C@H](CN(C)S(=O)(=O)c2ccc(Cl)cc2)Oc2ccc(NC(=O)Nc3ccc(F)cc3)cc2CC1=O	nt	-4	nt	nt	2	nt	nt
CCOC(=O)N(C)C[C@H]1OCc2cn(nn2)CCCC(=O)N([C@@H](C)CO)C[C@H]1C	nt	-5	nt	nt	-17	nt	nt
COc1ccccc1-c1cn(CC[C@@H]2CC[C@H](NC(=O)CCN3CCCCC3)[C@H](CO)O2)nn1	nt	0	nt	nt	0	nt	nt
O=c1c(Cl)c(NCc2ccccc2Cl)cnn1C12CC3CC(CC(C3)C1)C2	15	6	-37	19*	11	0	-1
COc1ccc(/C=C2/S/C(=N/S(=O)(=O)Cc3ccccc3)NC2=O)cc1OC	5	0	2	23*	-3	2	-1
CCOC(=O)Cc1csc(NC(=S)NC(=O)c2ccc(Cl)cc2)n1	4	nt	34	-8	nt	nt	nt
Cc1[nH]c(=O)[nH]c(=O)c1S(=O)(=O)Nc1ccc(S(N)(=O)=O)cc1	4	-4	-2	20*	-7	0	5
CN1CCN(C(=O)C[C@@H]2CC[C@H]3[C@@H](COC[C@H](O)CN3C(=O)Nc3cc(Cl)cc(Cl)c3)O2)CC1	nt	0	nt	nt	-6	nt	nt
COc1cccc(NC(=O)CN(C)C(=O)CCNS(=O)(=O)c2ccc(C)cc2)c1	11	-1	-7	19*	16	3	2
CCOc1ccccc1Nc1nc(N)nc(CSc2nncn2C)n1	11	nt	-3	21*	nt	0	3
O=C(O)C1C2CCC(C2)C1C(=O)NCc1ccco1 (stereo not drawn)	10	nt	-37	2	nt	nt	nt
COc1ccc(N(CC(=O)NCCSc2ccccn2)S(=O)(=O)c2ccccc2)cc1OC	5	-2	-10	21*	1	1	1
SMILES	PKA-R2B activ	SIRT5 block	CRFBP-R2 block	PKA-R1A activ	S100A4 inh HTS	R1A FP artifact	PKA-R1A confirm
COc1ccccc1Oc1coc2cc(OCC(N)=O)ccc2c1=O	-4	2	-3	19*	3	1	4
CCn1cc([N+](=O)[O-])c(C(=O)Nc2c(C)nn(Cc3cccc(F)c3)c2C)n1	4	-1	-17	19*	4	6	3
O=C(C[C@@H]1C=C[C@H](NC(=O)CC2CC2)[C@@H](CO)O1)NCC(F)(F)F	nt	7	nt	nt	9	nt	nt
CCOC(=O)N1CCc2c(sc3ncn(C)c(=O)c23)C1	0	1	-4	19*	0	-4	0
Cc1cccn2c(CN[C@@H]3CCCC[C@H]3c3ccccc3)c(C(=O)N3CCOCC3)nc12	4	-3	-22	19*	-3	7	4
COc1ccc(C#Cc2ccc([C@H]3[C@@H](CO)N4CCCCN(C(=O)Nc5ccccc5)C[C@@H]34)cc2)cc1	nt	1	nt	nt	2	nt	nt
COc1ccc(C)cc1NC(=O)CO/N=C(\N)CC(=O)Nc1ccccc1OC	4	-9	10	20*	-7	3	1
O=C(O)c1nn(CC(=O)N2CCC(Cc3ccccc3)CC2)c(=O)c2ccccc12	-5	3	-9	21*	-1	1	3
C[C@@H]1CN([C@@H](C)CO)S(=O)(=O)c2ccc(/C=C/c3ccccc3)cc2O[C@@H]1CN(C)C(=O)CN1CCOCC1	nt	1	nt	nt	3	nt	nt
COC(=O)C1(C)Nc2ccccc2C(=O)N1c1ccccc1OC (stereo not drawn)	12	nt	-6	23*	-8	2	1
O=C(Nc1ccccc1F)N[C@H]1C=C[C@@H](CC(=O)N2CCCCC2)O[C@@H]1CO	nt	13	nt	nt	4	nt	nt
O=C(NCC1CCCCC1)c1ccc([N+](=O)[O-])cc1	0	nt	-1	-6	0	nt	nt
O=C(Nc1cccnc1)c1cccc(S(=O)(=O)Nc2ccccc2F)c1	-29	1	2	-2	4	nt	nt
O=C(NNC(=S)Nc1cccc(Cl)c1)c1ccccc1	10	1	20	20*	7	6	9
CC(=O)N1CCN(C(=O)c2cccc(S(=O)(=O)N3CCN(c4ccccc4)CC3)c2)CC1	11	-2	3	2	-5	nt	nt
Cc1ccnc(SCc2cc(=O)c(OC(=O)c3cc([N+](=O)[O-])ccc3Cl)co2)n1	2	0	25	19*	-4	2	3
CCOC(=O)C1CCN(CC(C)(C)NS(=O)(=O)c2ccccc2)CC1	7	0	6	21*	-6	0	-4
